In ChEMBL document CHEMBL4251573, “Synthesis and biological evaluation of N-substituted 3-oxo-1,2,3,4-tetrahydro-quinoxaline-6-carboxylic acid derivatives as tubulin polymerization inhibitors” (Eur J Med Chem, 2018):
The source made the active and inactive calls. The calls are words filed in the database; no cut-off is given here.

Key:
[1] = system: SMMC-7721; assay: Antiproliferative activity against human SMMC7721 cells after 72 hrs by MTT assay; assay type: functional, cell-based; settings: SMMC-7721, 72 h
In short: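 HeLa and SMMC-7721 cells in log phase were seeded at 4000-6000 cells/well. After 24 h, quadruplicate wells were treated with a series of concentrations for 72 h. DMSO stocks were 5 mmol/L, with final DMSO below 0.1%. MTT (10 mg/mL in PBS) was added for 4 h, medium replaced with DMSO, and OD read at 490 nm. IC50 came from at least five concentrations; mean and SD of at least three independent experiments.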

[2] = system: HeLa; assay: Cell cycle arrest in human HeLa cells assessed as accumulation at S phase at 0.15 uM after 24 hrs by propidium iodide staining-based flow cytometric method (reference value: 10.3%); assay type: functional
[3] = system: HeLa; assay: Cell cycle arrest in human HeLa cells assessed as accumulation at G0/G1 phase at 0.20 uM after 24 hrs by propidium iodide staining-based flow cytometric method (reference value: 62.2%); assay type: functional
[4] = system: HeLa; assay: Cell cycle arrest in human HeLa cells assessed as accumulation at G0/G1 phase at 0.25 uM after 24 hrs by propidium iodide staining-based flow cytometric method (reference value: 62.2%); assay type: functional
[5] = system: HeLa; assay: Cell cycle arrest in human HeLa cells assessed as accumulation at S phase at 0.25 uM after 24 hrs by propidium iodide staining-based flow cytometric method (reference value: 10.3%); assay type: functional
[6] = system: HeLa; assay: Cell cycle arrest in human HeLa cells assessed as accumulation at G2/M phase at 0.25 uM after 24 hrs by propidium iodide staining-based flow cytometric method (reference value: 19.9%); assay type: functional
[7] = system: HeLa; assay: Induction of apoptosis in human HeLa cells assessed as early apoptotic cells at 0.10 uM after 24 hrs by annexin V-FITC/propidium iodide staining-based flow cytometric method (reference value: 2.31%); assay type: functional
[8] = system: HeLa; assay: Induction of apoptosis in human HeLa cells assessed as late apoptotic cells at 0.15 uM after 24 hrs by annexin V-FITC/propidium iodide staining-based flow cytometric method (reference value: 0.15%); assay type: functional
[9] = system: HeLa; assay: Induction of apoptosis in human HeLa cells assessed as necrotic cells at 0.15 uM after 24 hrs by annexin V-FITC/propidium iodide staining-based flow cytometric method (reference value: 0.15%); assay type: functional
[10] = system: HeLa; assay: Induction of apoptosis in human HeLa cells assessed as late apoptotic cells at 0.20 uM after 24 hrs by annexin V-FITC/propidium iodide staining-based flow cytometric method (reference value: 0.15%); assay type: functional
[11] = species on record: Sus scrofa; assay: Competitive binding affinity to porcine brain tubulin preincubated for 1 hr followed by colchicine addition measured after 1 hr by fluorescence assay
In short: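 Tubulin (4 μM) in 80 mM PIPES pH 6.9, 2 mM MgCl2 and 0.5 mM EGTA was preincubated 1 h at 37 °C with 0.1, 1, 5 or 10 μM test agent, with DMSO as control. Colchicine (10 μM) was then added for another 1 h at 37 °C. Tubulin-colchicine fluorescence was read at ex 340/em 435 nm and normalized to DMSO; at least three replicates, mean ± SD.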

[12] = system: HeLa; assay: Induction of apoptosis in human HeLa cells assessed as cell shrinkage at 0.10 to 0.20 uM by microscopic method; assay type: functional, cell-based
In short: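 Morphology of HeLa cells was examined by light microscopy after 24 h exposure to 0.10, 0.15 or 0.20 μM, or 0.1% DMSO, alongside the annexin V/PI experiment.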

In the case of `COC(=O)c1ccc2c(c1)NC(=O)CN2C(=O)c1cc(OC)c(OC)c(OC)c1`, the IC50 [1] is reported as 71 nM, the Activity [2] is reported as 8.3% and the Activity [3] is reported as 18.4%. It also gave an Activity [4] of 13.8%, an Activity [5] of 8.3% and an Activity [6] of 44.6%. It also gave an Activity [7] of 12.1%, an Activity [8] of 9.95% and an Activity [9] of 3.81%. For the same compound, the Activity [10] was 14.4%, the Activity [11] was “Dose-dependent effect” and the Activity [12] was “Active”.
